High-throughput results as filed in PubChem BioAssay.
SENP8 block-1 = SENP8 protease inhibition. Q96LD8. purified SENP8, Z-RLRGG-aminoluciferin cleavage, luminescence. inhibition, % at 10 µM. actives 1.2% (n = 330,000); in the data active = inhibition above about 50%
Platelet DG rel = platelet dense granule release activity; AID 1663; inhibition, %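 (compounds screened at 7.5 µM in platelet-rich plasma)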; actives 0.22% (n = 300,000); human platelet-rich plasma, SFLLRN dense granule ATP release, luminescence;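 active = mean replicate score, as percent of positive control, at or above 50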
SENP8 block-2 = SENP8 (human) protease inhibition | Q96LD8 | actives 0.64% (n = 360,000) | AID 602440 | inhibition, % at 20 µM | recombinant SENP8, Nedd8 substrate fluorescence; in the data active = inhibition mostly above about 40%, no sharp cut-off; inactive = mostly below about 27%
SENP1 FRET inh = SENP1 (human) catalytic domain inhibition | actives 0.21% (n = 360,000) | recombinant SENP1 catalytic domain, CyPet-SUMO1-YPet FRET cleavage | AID 624204 | inhibition, % at 10 µM | Q9P0U3;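 active = inhibition at least 30% at 10 µM, raw YFP signal under a set limit, fluorescence ratio 0.5 to 1.5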;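 also: 0% = enzyme with DMSO and 100% = no enzyme wells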
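System: Recombinant human SENP1 catalytic domain, His6-tagged | Incubation: Enzyme reaction for 50 min at room temperature, dark | Medium: Tris pH 8 with BME, BSA, NP40 and catalase | Also added: 25 nM SUMO1 FRET substrate | Compound: 10 µM single point, 0.5% DMSO | Measured by: FRET fluorescence in CFP and YFP emission channels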
SENP7 inh = SENP7 protease inhibition. recombinant SENP7, Z-RLRGG-aminoluciferin luminescence, 40 min. inhibition, % at 5 µM. actives 1.5% (n = 330,000);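 active = inhibition above about 50% at the single test dose, limit read from the data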;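 also: plate controls were DMSO with enzyme for no effect and no enzyme buffer wells for full effect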
Target sequence (Q9BQF6 706-1050 limits assumed): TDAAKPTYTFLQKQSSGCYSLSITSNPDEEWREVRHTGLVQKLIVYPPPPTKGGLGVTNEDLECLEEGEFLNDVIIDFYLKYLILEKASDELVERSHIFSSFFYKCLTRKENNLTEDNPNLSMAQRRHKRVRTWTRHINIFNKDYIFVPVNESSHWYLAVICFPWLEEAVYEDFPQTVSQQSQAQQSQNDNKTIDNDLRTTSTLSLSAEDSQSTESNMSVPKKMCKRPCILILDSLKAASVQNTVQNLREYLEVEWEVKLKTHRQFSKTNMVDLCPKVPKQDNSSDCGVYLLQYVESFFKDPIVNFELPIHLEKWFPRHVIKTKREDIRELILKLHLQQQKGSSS
SENP6 block = SENP6 protease inhibition | Q9GZR1 | Recombinant SENP6 catalytic domain, aminoluciferin luminescence | inhibition, % at 10 µM | actives 1.8% (n = 330,000);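 active = inhibition above about 50% at the single tested dose, limit read from the data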;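 also: plate controls were DMSO wells with enzyme for no effect and DMSO wells lacking enzyme for full effect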
SENP8 confirm = confirmation of human SENP8 protease inhibitors. shares compounds with SENP7 inh. Recombinant SENP8, Z-RLRGG-aminoluciferin luminescence, 60 min. inhibition, % at 12.5 µM. actives 40% (n = 6,200). AID 488912;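 active = mean inhibition across replicates above about 50%, limit read from the data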
SENP6 confirm = confirmation of human SENP6 protease inhibitors; recombinant SENP6, Z-RLRGG-aminoluciferin luminescence; inhibition, % at 12.5 µM; shares compounds with SENP7 inh; actives 58% (n = 6,200); AID 488915
SENP7 confirm = human SENP7 inhibition, confirmed; shares compounds with SENP7 inh; recombinant SENP7, Z-RLRGG-aminoluciferin luminescence, 40 min; inhibition, % at 12.5 µM; actives 69% (n = 6,200)
Casp3 select = caspase-3 inhibition (SENP selectivity assay); shares compounds with SENP7 inh; inhibition, % at 12.5 µM; purified caspase-3, Z-DEVD-aminoluciferin luminescence, 60 min; actives 60% (n = 6,200);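 active = mean inhibition above about 50%, limit read from the data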;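 also: plate controls were enzyme with DMSO for no effect and wells without caspase-3 for full effect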
Target sequence (P42574 28-227 limits assumed): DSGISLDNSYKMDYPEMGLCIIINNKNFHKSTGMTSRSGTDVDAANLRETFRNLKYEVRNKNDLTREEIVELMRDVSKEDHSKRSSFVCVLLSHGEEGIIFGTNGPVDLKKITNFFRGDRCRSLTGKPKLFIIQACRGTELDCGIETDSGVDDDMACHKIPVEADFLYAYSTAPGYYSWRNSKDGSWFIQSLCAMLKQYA
Luc interf = counter-screen for SENP inhibitors: luminescence interference; shares compounds with SENP7 inh; inhibition, % at 12.5 µM; actives 39% (n = 6,200); Pre-incubated SENP8/Z-RLRGG-aminoluciferin, luciferase luminescence interference; AID 488919;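 active = mean inhibition above about 50% when retested at one dose, limit read from the data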;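 also: plate controls were DMSO wells with completed reaction for no effect and substrate without enzyme for full effect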
Numbers without * were called inactive; nt = no result shown. Rows were chosen to be rich in hits. Some 2.6% of all compounds tested hit in one or more screens of this group.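 The calls were made as follows, unless noted: active = mean inhibition above about 50% in the one-dose retest (limit read from the data); inactive = the rest.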

SMILES	SENP8 block-1	Platelet DG rel	SENP8 block-2	SENP1 FRET inh	SENP7 inh	SENP6 block	SENP8 confirm	SENP6 confirm	SENP7 confirm	Casp3 select	Luc interf
O=C(CN1C(=O)c2ccccc2S1(=O)=O)c1ccc(Cl)cc1Cl	72.3*	-8.8	-2.5	-1.4	8.2	67.5*	73.3*	76.9*	83.5*	50.5*	9.1
Cc1oc(/N=C/c2ccc(O)cc2O)c(C#N)c1C	32.0	2.0	-12.5	-92.6	-9.3	57.4*	81.3*	82.3*	93.9*	55.5*	26.8
Cc1ccc2c(CC(=O)N3CCc4ccccc43)coc2c1	66.1*	nt	-0.5	-3.5	81.9*	81.3*	21.2	30.5	59.5*	69.5*	9.2
Cc1cc(=O)oc2cc(N3C(=O)CC(Cc4ccccc4)C3=O)ccc12 (stereo unspecified)	-0.8	1.0	-120.2	-2.2	14.1	-1.4	nt	nt	nt	nt	nt
Cc1ccc(C(=O)Nc2nc(C)c(C(=O)Nc3ccc4c(c3)CCC4)s2)cc1	17.5	-2.4	-115.1	-26.1	41.8	65.9*	37.9	31.5	64.8*	48.7	6.4
Cc1ccc(C(=O)Nc2nc3ccccc3[nH]2)cc1	93.3*	15.6	-3.3	3.8	96.8*	93.2*	10.5	8.5	-4.0	47.9	10.2
CCN(CC)S(=O)(=O)c1ccc2c(c1)N(CC(=O)N1CCCC1)C(=O)CO2	-3.4	4.7	21.3	-1.0	0.5	3.8	nt	nt	nt	nt	nt
O=[N+]([O-])c1cc(-c2cnc3ccccc3n2)ccc1Cl	0.7	4.1	-16.2	-7.4	50.7*	6.6	-19.2	-9.1	10.8	23.5	7.8
O=C(OCc1c(Cl)cccc1Cl)c1ccccn1	-3.1	-5.9	9.1	2.4	1.8	3.1	nt	nt	nt	nt	nt
CCCCOc1cccc(/C=C(\C#N)C(=O)NC2CC2)c1	13.1	-1.2	-20.9	1.3	-4.0	8.8	nt	nt	nt	nt	nt
CCCCNC(=O)c1nc(C2CCN(S(=O)(=O)c3cccc(C(F)(F)F)c3)CC2)oc1-c1ccccc1	nt	nt	27.1	-0.2	nt	nt	nt	nt	nt	nt	nt
C=CCOc1ccc(C2C(C(=O)c3ccc(C)o3)=C(O)C(=O)N2Cc2cccnc2)cc1 (stereo unspecified)	-13.9	-32.1	6.6	-1.3	-9.1	-18.9	nt	nt	nt	nt	nt
CCOc1ccccc1NC(=O)Nc1ccc2c(c1)CCC2	47.5	7.5	10.8	2.3	52.9*	69.5*	53.4*	68.0*	87.0*	36.2	47.9
Brc1ccc(-c2ncc(-c3ccccc3)cn2)cc1	19.8	2.2	17.8	4.5	74.1*	6.8	10.8	11.5	-5.5	-2.6	-2.2
COc1ccc2cc(C(=O)N3CCc4ccccc43)[nH]c2c1	52.5*	-0.9	-24.2	-27.8	92.6*	86.3*	22.3	34.1	22.9	21.6	0.3
Cc1cc(NC(=O)c2ccccc2)ncc1NC(=O)c1cccs1	71.7*	15.4	-4.0	-2.8	-17.3	64.0*	76.0*	73.8*	93.1*	90.3*	79.8*
O=C(/C=C/c1ccc(Cl)cc1Cl)N1CCc2ccccc21	51.2*	11.2	11.0	-0.5	91.6*	69.6*	35.1	31.1	25.7	64.0*	12.6
O=C(O)c1cccc(NC(=O)c2ccc3c(c2)C(=O)N(CC2CCCO2)C3=O)c1 (stereo unspecified)	50.0*	3.8	25.9	2.5	71.2*	82.9*	87.4*	85.4*	98.6*	74.1*	78.5*
COC(=O)c1ccc(OCC(=O)c2ccc(O)cc2O)cc1	6.6	0.7	3.6	0.3	21.1	24.5	nt	nt	nt	nt	nt
Cc1cc(C)c2c(N)c(-c3nc4ccccc4[nH]3)sc2n1	-4.3	-0.9	-484.6	6.4	0.9	-8.2	nt	nt	nt	nt	nt
Nc1cc2nn(-c3ccccc3)nc2cc1Cl	nt	2.9	-420.2	-129.1	nt	nt	nt	nt	nt	nt	nt
N/C(=N\OC(=O)c1ccccc1Br)c1cccc([N+](=O)[O-])c1	66.4*	-1.6	23.8	1.9	82.3*	85.3*	59.1*	52.4*	83.0*	50.9*	66.5*
CC(C)(C)C(=O)COC(=O)c1cccc(NC(=O)c2ccco2)c1	-6.5	0.1	17.6	-1.3	2.8	-6.7	nt	nt	nt	nt	nt
Cn1cc(Br)c(C(=O)N/N=C/c2cc3c(cc2Cl)OCO3)n1	-10.2	2.9	-51.6	1.5	5.6	3.1	nt	nt	nt	nt	nt
CCc1sc(C(=O)N2CCN(C(=O)c3ccccc3)CC2)cc1C	-0.8	nt	8.9	0.5	12.4	-4.4	nt	nt	nt	nt	nt
SMILES	SENP8 block-1	Platelet DG rel	SENP8 block-2	SENP1 FRET inh	SENP7 inh	SENP6 block	SENP8 confirm	SENP6 confirm	SENP7 confirm	Casp3 select	Luc interf
CCCC(=O)Nc1ccc(NC(=O)c2cccc(OC)c2)nc1	15.8	23.0	16.6	1.4	46.1	52.3*	42.2	38.9	75.2*	76.4*	52.2*
C/C(=N\N(C)C)C1=C(O)c2ccccc2C1=O	-6.2	-8.1	18.1	1.8	0.8	-5.9	nt	nt	nt	nt	nt
Cn1c(N2CCN(C(c3ccccc3)c3ccccc3)CC2)nc2ccccc21	-1.8	-14.1	21.7	-1.4	-15.8	-17.2	nt	nt	nt	nt	nt
Fc1ccc2nc(N3CCOCC3)sc2c1	18.3	7.2	20.6	0.1	24.4	13.5	nt	nt	nt	nt	nt
O=C(Nc1ccc2c(c1)OCO2)c1ccccc1	41.1	10.2	11.3	0.0	54.7*	61.6*	49.5	46.7	81.0*	81.2*	61.2*
Cc1csc(CNc2ncnc3ccc(-c4cccc(Cl)c4)cc23)c1	2.6	nt	-252.7	0.1	2.3	6.0	nt	nt	nt	nt	nt
Cc1cc(N/C=C/C(=O)c2cccs2)ccc1F	82.2*	18.3	-162.4	-47.9	46.1	84.6*	88.0*	90.3*	100.9*	87.2*	41.8
Cc1ccc(N2Cc3ccccc3C2=O)cc1	88.5*	20.8	-18.7	3.5	94.0*	92.7*	90.9*	93.1*	101.0*	95.4*	54.0*
O=C(NCc1ccco1)Nc1nnc([C@H]2C[C@H](O)[C@@H](CO)O2)s1	nt	nt	1.5	-1.6	nt	nt	nt	nt	nt	nt	nt
N/C(=N\OC(=O)c1ccccc1[N+](=O)[O-])c1ccccn1	41.6	29.5	-2.2	0.8	61.4*	54.0*	64.7*	60.8*	-6.8	86.2*	66.5*
